Results collected from several papers.
Lines come from different studies, so protocols differ.
MTNR1A: Melatonin receptor type 1A (MTNR1A, Homo sapiens, UniProt P48039)

Compound	target	assay	system	conditions	endpoint	value
CCN(CC)CCCC[C@H](NC(=O)[C@H](CC(C)C)NC(=O)[C@H](C)NC(=O)[C@H](Cc1ccccc1)NC(=O)c1ccc(C(C)(C)C)cc1)C(=O)N[C@@H](CO)C(=O)OC	MTNR1A	ligand displacement, radioligand	–	10 µM	remaining binding	92.1%
C#Cc1n[nH]c2c(-c3cn(C(C)c4ccccn4)c(=O)[nH]c3=O)cc(F)cc12 (centres unmarked)	Myotonin-protein kinase (DMPK, Homo sapiens, UniProt Q09013)	enzyme activity, inhibitor	–	1 µM	inhibition	1.2%
COCc1c(-c2cc3cc(C)cc(OC)c3s2)c2c(N)ncnn2c1CN1CCNC(=O)C1	5-hydroxytryptamine receptor 2C (HTR2C, Homo sapiens, UniProt P28335)	ligand displacement, radioligand	–	10 µM	inhibition	30%
Nc1ncc(-c2nc(N3CCOCC3)nc(N3CCOCC3)n2)c(C(F)F)n1	Aurora kinase A (AURKA, Homo sapiens, UniProt O14965)	binding, competition with immobilised ligand	–	10 µM	remaining binding	52%
COc1ccc2cccc(C(CO)CNC(=O)CF)c2c1 (centres unmarked)	MTNR1A	cAMP, agonist, TR-FRET	CHO-K1	20 min	Emax	93%
Cc1nn(C)cc1-c1nc2c(N3CCN(Cc4ccc(Cl)cc4)CC3)c(Cl)cnc2[nH]1	Tyrosine-protein kinase receptor Tie-1 (TIE1, Homo sapiens, UniProt P35590)	binding, competition with immobilised ligand	–	1 µM	remaining binding	47%
COc1ccc2[nH]cc(CCNC(=O)CI)c2c1	MTNR1A	cAMP, agonist, TR-FRET	CHO-K1	20 min	Emax	103%
COc1ncccc1-c1cnn2ccc(N3CCN(C(=O)OC(C)C)CC3)nc12	BMP-2-inducible protein kinase (BMP2K, Homo sapiens, UniProt Q9NSY1)	binding, competition with immobilised ligand	–	1 µM	remaining binding	3.5%
